Test results as given in ChEMBL document CHEMBL4000256, “Light-Regulated NO Release as a Novel Strategy To Overcome Doxorubicin Multidrug Resistance” (ACS Med Chem Lett, 2017).

Molecular target: T1, ATP-binding cassette sub-family C member 4 (Homo sapiens, UniProt O15439)
T1 sequence (O15439 whole entry): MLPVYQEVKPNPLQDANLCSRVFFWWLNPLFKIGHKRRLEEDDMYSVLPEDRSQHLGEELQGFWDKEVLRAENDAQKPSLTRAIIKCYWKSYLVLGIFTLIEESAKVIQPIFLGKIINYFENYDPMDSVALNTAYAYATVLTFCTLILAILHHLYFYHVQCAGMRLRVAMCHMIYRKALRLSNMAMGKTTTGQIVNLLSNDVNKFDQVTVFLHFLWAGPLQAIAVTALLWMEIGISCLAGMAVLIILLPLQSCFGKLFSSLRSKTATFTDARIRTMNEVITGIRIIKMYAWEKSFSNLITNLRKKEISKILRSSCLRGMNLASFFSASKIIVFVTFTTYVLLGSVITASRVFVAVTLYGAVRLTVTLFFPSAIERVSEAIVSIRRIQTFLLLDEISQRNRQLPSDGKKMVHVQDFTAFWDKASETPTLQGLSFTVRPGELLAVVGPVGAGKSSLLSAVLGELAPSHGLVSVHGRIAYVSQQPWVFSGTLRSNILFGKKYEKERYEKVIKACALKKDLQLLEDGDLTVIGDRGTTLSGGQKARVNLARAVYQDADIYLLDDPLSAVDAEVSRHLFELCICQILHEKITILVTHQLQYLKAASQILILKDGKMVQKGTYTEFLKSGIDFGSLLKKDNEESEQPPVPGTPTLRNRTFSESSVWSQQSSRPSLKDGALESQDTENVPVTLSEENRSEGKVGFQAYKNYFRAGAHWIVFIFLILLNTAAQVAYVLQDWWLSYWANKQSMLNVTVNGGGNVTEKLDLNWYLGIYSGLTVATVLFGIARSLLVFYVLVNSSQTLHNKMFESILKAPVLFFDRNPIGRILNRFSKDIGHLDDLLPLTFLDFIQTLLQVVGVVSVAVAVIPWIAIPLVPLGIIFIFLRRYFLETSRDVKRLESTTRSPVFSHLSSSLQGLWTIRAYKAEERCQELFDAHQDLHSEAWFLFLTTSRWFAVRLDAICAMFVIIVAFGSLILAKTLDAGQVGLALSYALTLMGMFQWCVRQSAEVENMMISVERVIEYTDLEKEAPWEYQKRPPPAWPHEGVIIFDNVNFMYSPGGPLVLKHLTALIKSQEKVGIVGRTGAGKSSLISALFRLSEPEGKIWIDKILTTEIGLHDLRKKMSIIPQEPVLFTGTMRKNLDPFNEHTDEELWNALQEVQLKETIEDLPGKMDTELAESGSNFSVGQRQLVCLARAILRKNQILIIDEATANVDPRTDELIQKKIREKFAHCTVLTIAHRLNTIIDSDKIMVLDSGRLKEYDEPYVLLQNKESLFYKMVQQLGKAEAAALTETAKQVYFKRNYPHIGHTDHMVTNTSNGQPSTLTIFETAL
Assay: Inhibition of MRP4 in 7 mW/cm'2 irradiated human M14 cells assessed as nitration of tyrosine in MRP4 at 5 uM measured after 20 mins in presence of doxorubicin by immunoblotting; call rule not given here
In short: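 M14 melanoma cells held 20 min at room temperature in PBS under 400 nm light (7 mW/cm2) with 5 μM compound, alone or with equimolar doxorubicin. Nitrated ABC transporters (Pgp, MRP1, MRP4, BCRP) detected by immunoblot.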

**Q.** For `NCCCNc1ccc([N+](=O)[O-])c(C(F)(F)F)c1`, which “inhibition (INH)” value is on record?
**A.** Active
